From ChEMBL document CHEMBL1142937, “Synthesis, affinity profile, and functional activity of muscarinic antagonists with a 1-methyl-2-(2,2-alkylaryl-1,3-oxathiolan-5-yl)pyrrolidine structure” (J Med Chem, 2007) come the findings set out here.

Broadly, the Ki is a dissociation constant, usually derived from enzyme kinetics or from competition with a known ligand. By pKb is commonly meant −log10 of the Kb, conventionally taken in molar units.

Structures are written as SMILES.

Assay [1] has as its target T1, Muscarinic acetylcholine receptor M2 (Homo sapiens, UniProt P08172).
T1 sequence (P08172 whole entry): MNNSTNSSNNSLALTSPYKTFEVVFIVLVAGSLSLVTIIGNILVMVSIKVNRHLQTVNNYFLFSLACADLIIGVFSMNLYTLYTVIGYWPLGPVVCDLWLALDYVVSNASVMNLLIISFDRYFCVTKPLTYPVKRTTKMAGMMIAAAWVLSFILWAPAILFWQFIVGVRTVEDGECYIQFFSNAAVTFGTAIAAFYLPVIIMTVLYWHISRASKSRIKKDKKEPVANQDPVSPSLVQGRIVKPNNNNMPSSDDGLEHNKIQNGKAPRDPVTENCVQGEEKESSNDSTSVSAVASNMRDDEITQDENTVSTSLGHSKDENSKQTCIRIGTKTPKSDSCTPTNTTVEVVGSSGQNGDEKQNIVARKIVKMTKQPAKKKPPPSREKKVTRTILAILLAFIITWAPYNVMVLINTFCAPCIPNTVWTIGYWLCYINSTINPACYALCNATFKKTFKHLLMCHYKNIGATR
The assay is described as follows: Binding affinity to human cloned muscarinic receptor M2 expressed in CHO cells. It counts as cell-based. Put shortly:
(§1)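 Equilibrium radioligand binding on CHO cells expressing the cloned human muscarinic subtype. Affinity is reported as pKi.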

Assay [2] concerns the target T2, Muscarinic acetylcholine receptor M1 (Homo sapiens, UniProt P11229).
T2 sequence (P11229 whole entry): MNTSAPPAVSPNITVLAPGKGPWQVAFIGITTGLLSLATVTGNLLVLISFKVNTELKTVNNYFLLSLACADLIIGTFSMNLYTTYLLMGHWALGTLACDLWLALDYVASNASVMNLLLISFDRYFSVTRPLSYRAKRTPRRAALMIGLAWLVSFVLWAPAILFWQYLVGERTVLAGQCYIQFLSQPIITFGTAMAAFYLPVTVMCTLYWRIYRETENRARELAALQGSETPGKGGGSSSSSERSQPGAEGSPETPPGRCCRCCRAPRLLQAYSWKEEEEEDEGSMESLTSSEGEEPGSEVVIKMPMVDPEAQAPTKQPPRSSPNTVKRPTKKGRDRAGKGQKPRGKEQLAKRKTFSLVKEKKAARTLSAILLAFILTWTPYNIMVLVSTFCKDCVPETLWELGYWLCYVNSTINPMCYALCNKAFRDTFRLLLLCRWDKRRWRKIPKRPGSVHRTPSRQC
The assay can be described thus: Binding affinity to human cloned muscarinic receptor M1 expressed in CHO cells. It counts as cell-based.

The target of assay [3] is Muscarinic acetylcholine receptor M3 (Homo sapiens, UniProt P20309). The assay can be described thus: Binding affinity to human cloned muscarinic receptor M3 expressed in CHO cells. It counts as cell-based.
Muscarinic acetylcholine receptor M3, sequence (P20309 whole entry): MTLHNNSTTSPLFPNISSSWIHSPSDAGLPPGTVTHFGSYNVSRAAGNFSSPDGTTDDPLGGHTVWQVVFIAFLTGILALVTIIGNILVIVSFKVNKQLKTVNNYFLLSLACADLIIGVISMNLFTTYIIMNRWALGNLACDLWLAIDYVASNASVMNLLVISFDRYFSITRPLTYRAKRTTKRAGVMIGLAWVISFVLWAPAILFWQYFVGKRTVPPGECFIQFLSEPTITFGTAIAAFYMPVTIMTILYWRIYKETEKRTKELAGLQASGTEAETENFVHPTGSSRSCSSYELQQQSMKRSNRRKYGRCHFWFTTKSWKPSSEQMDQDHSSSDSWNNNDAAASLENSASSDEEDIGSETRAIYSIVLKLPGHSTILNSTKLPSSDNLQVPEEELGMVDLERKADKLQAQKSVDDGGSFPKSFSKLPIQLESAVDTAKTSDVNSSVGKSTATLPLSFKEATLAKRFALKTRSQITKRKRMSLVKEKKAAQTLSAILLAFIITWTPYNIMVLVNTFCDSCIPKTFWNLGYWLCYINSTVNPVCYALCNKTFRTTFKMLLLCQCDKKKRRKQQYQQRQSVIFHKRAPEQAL
Assay [4] deals with Muscarinic acetylcholine receptor M3 (Cavia porcellus) (UniProt Q8VH26). The assay can be described thus: Antagonist activity at muscarinic receptor M3 assessed as contraction of guinea pig ileum. It counts as functional, tissue-based. The note with it: filed as antagonist. An outline of the steps:
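Isolated guinea pig tissue preparations (stimulated left atria, ileum, lung strips), run in vitro by a previously described protocol, with the ileum method slightly modified. Agonist dose–response curves were recorded before and after one or two antagonist concentrations. pKb = log(DR−1) − log[B], where DR is the ratio of agonist ED50 after/before antagonist. Some cases were expressed as pA2 from Schild plots constrained to slope −1.0.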

For assay [5], the target named is T3, Muscarinic acetylcholine receptor M4 (Homo sapiens, UniProt P08173).
T3 sequence (P08173 whole entry): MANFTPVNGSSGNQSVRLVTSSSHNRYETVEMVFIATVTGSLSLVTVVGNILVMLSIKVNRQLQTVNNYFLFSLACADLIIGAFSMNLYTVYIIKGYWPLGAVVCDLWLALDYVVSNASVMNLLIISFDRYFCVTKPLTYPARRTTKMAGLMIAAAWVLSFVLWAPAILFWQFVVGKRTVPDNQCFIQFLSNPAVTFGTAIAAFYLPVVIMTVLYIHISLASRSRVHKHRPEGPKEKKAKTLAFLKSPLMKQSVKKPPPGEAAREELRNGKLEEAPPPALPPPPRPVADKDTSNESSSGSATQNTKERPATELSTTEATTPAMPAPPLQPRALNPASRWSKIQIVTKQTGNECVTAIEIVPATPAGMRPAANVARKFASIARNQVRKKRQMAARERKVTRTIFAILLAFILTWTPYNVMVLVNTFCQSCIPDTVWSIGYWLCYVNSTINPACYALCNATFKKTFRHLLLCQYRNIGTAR
The assay is described as follows: Binding affinity to human cloned muscarinic receptor M4 expressed in CHO cells. It counts as cell-based.

In assay [6] the target is T4, Muscarinic acetylcholine receptor M5 (Homo sapiens, UniProt P08912).
T4 sequence (P08912 whole entry): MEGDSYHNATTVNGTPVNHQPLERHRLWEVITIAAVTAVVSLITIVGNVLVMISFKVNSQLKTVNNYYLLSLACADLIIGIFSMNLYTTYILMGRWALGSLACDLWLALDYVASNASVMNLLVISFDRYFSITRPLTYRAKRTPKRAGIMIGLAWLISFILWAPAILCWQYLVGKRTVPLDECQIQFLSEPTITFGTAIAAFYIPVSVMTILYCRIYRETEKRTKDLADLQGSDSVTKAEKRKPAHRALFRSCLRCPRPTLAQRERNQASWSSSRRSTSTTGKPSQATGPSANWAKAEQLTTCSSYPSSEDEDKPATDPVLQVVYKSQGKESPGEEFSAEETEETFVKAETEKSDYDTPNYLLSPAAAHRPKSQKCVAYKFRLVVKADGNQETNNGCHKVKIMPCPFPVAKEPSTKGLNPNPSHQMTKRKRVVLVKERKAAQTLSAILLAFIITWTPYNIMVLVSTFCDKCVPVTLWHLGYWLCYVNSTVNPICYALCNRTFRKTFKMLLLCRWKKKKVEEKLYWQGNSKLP
The assay is described as follows: Binding affinity to human cloned muscarinic receptor M5 expressed in CHO cells. It counts as cell-based. An outline of the steps: as §1

Assay [7] has as its system Muscarinic acetylcholine receptor M4, putative (Cavia porcellus). The assay is described as follows: Antagonist activity at putative muscarinic receptor M4 assessed as contraction of electrically-stimulated guinea pig lung strips. The note with it: filed as antagonist.
Assay [8] has as its system Muscarinic acetylcholine receptor M2 (Cavia porcellus). The assay can be described thus: Antagonist activity at muscarinic receptor M2 assessed as contraction of electrically-stimulated guinea pig left atria. Conditions: for pKb: filed as antagonist; for Kb: read-out: pA2 (converted).
Assay [9] concerns Muscarinic acetylcholine receptor M1, putative (Oryctolagus cuniculus). Conditions: Vas deferens, filed as antagonist.

Muscarinic acetylcholine receptor M3 (Cavia porcellus), sequence (Q8VH26 1-587): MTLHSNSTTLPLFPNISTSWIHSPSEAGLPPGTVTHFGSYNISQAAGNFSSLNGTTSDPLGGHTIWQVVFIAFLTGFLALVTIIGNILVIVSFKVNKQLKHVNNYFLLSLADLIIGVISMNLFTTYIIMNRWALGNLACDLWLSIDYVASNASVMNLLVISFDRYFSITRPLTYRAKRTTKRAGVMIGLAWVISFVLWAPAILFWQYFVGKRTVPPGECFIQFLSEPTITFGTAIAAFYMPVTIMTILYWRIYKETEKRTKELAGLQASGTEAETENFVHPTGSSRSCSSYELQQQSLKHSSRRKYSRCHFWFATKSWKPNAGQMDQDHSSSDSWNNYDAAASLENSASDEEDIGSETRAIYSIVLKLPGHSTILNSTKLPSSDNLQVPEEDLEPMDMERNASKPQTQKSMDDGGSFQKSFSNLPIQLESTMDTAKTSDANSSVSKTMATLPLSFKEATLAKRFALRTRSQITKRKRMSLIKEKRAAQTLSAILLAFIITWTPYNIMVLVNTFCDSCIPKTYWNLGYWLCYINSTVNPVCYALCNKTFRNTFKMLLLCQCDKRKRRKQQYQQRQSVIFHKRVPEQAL

As for `CN1CCC[C@H]1[C@H]1CS[C@](c2ccccc2)(C2CCCCC2)O1`, the Ki in assay [1] is on record as 4.27 nM (antagonist); in assay [2], 1.48 nM (antagonist); in assay [3] it was 1.7 nM (antagonist); in assay [5], 1.2 nM (antagonist); in assay [6], 2 nM (antagonist). Also, the pKb is 7.7 in [4], 5.92 in [7], 6.91 in assay [8] and 8.32 in assay [9].
For the molecule `C[N+]1(C)CCC[C@H]1[C@H]1CS[C@](c2ccccc2)(C2CCCCC2)O1`, the Ki is on record as 0.776 nM (antagonist) in [1]; 0.251 nM (antagonist) in assay [2]; 0.589 nM (antagonist) in [3]; 0.871 nM (antagonist) in assay [5]; 0.2 nM (antagonist) in assay [6]. Also, the pKb in assay [4] is 8.5; in [7] it was 7.47; in assay [9], 9.52. In addition, in [8], the Kb was 4.27 nM (antagonist).
As to `C[N+]1(C)CCC[C@@H]1[C@@H]1CS[C@](c2ccccc2)(C2CCCCC2)O1`, the Ki is on record as 1.48 nM (antagonist) in assay [1]; 0.955 nM (antagonist) in assay [2]; 4.9 nM (antagonist) in assay [3]; 1.82 nM (antagonist) in [5]; 3.24 nM (antagonist) in assay [6]. In addition, the pKb in [4] is 8.84; in assay [7], 6.55; in assay [8], 8.54; in [9] it was 8.49.
Consider `CN1CCC[C@H]1[C@H]1CS[C@@](c2ccccc2)(C2CCCCC2)O1`, for which the Ki in [1] is 2.75 nM (antagonist); in assay [2], 1.38 nM (antagonist); in [3], 0.891 nM (antagonist); in assay [5], 2.34 nM (antagonist); in assay [6], 1.35 nM (antagonist). Also, the pKb in assay [4] is 8.92; in [7], 6.22; in [8] it was 8.82; in assay [9] it was 7.41.
`CN1CCC[C@@H]1[C@@H]1CS[C@](c2ccccc2)(C2CCCCC2)O1`: the Ki was 1.07 nM (antagonist) in [1]; 0.347 nM (antagonist) in assay [2]; 2.19 nM (antagonist) in assay [3]; 1 nM (antagonist) in assay [5]; 2 nM (antagonist) in assay [6]. The pKb in [4] was 8.55; in assay [7], 6.03; in assay [8], 8.07; in assay [9] it was 9.16.
On to `C[N+]1(C)CCC[C@H]1[C@H]1CSC(c2ccccc2)(c2ccccc2)O1`, for which the Ki in assay [1] is on record as 0.468 nM (antagonist); in assay [2] it was 0.295 nM (antagonist); in assay [3], 0.741 nM (antagonist); in assay [5] it was 0.468 nM (antagonist); in assay [6], 0.407 nM (antagonist). In addition, the pKb in assay [4] was 9.16; in [7], 7.79; in [8], 8.78; in [9] it was 9.56.
With `C[N+](C)(C)C[C@@H]1CS[C@@](c2ccccc2)(C2CCCCC2)O1`, the inhibition constant Ki in [1] is recorded as 7.59 nM (antagonist); in [2], 1.1 nM (antagonist); in assay [3] it was 1.78 nM (antagonist); in [5], 6.17 nM (antagonist); in assay [6], 2.82 nM (antagonist). In addition, the pKb was 8.79 in assay [4], 6.24 in assay [7], 8.47 in [8] and 8.81 in assay [9].
For the molecule `C[N+]1(C)CCC[C@H]1[C@H]1CS[C@@](c2ccccc2)(C2CCCCC2)O1`, the inhibition constant Ki was 0.955 nM (antagonist) in assay [1]; 0.117 nM (antagonist) in assay [2]; 0.339 nM (antagonist) in assay [3]; 0.871 nM (antagonist) in assay [5]; 0.107 nM (antagonist) in assay [6]. Also, the pKb in assay [4] was 9.66; in [7] it was 7.99; in assay [9] it was 9.97. Moreover, the Kb in [8] is on record as 1 nM (antagonist).
For the molecule `CN1CCC[C@H]1[C@H]1CSC(c2ccccc2)(c2ccccc2)O1`, the Ki in assay [1] was 4.9 nM (antagonist); in assay [2], 3.47 nM (antagonist); in assay [3], 5.25 nM (antagonist); in assay [5] it was 3.31 nM (antagonist); in assay [6], 5.62 nM (antagonist). Also, the pKb is 8.05 in assay [4], 6.41 in assay [7], 7.58 in assay [8] and 7.93 in assay [9].
For `CN1CCC[C@@H]1[C@@H]1CS[C@@](c2ccccc2)(C2CCCCC2)O1`, the Ki in assay [1] is 4.47 nM (antagonist); in assay [2], 0.912 nM (antagonist); in [3], 1.45 nM (antagonist); in [5], 1.26 nM (antagonist); in [6], 1.2 nM (antagonist). Besides, the pKb was 7.65 in assay [4], 5.98 in [7], 7.13 in assay [8] and 7.95 in assay [9].
With `CN1CCC[C@@H]1[C@@H]1CSC(c2ccccc2)(c2ccccc2)O1`, the inhibition constant (Ki) in assay [1] is reported as 2.75 nM (antagonist); in assay [2] it was 0.759 nM (antagonist); in assay [3] it was 2.45 nM (antagonist); in assay [5], 2 nM (antagonist); in [6], 3.24 nM (antagonist). Further, the pKb in [4] is 8.44; in [7] it was 6.06; in assay [8] it was 7.97; in [9], 8.66.
Take `C[N+]1(C)CCC[C@@H]1[C@@H]1CS[C@@](c2ccccc2)(C2CCCCC2)O1`: the Ki is listed as 0.832 nM (antagonist) in assay [1]; 0.501 nM (antagonist) in assay [2]; 0.912 nM (antagonist) in assay [3]; 0.708 nM (antagonist) in [5]; 0.776 nM (antagonist) in [6]. Also, the pKb is 8.79 in assay [4], 6.47 in assay [7], 8.6 in [8] and 9.53 in assay [9].
